ChEMBL document CHEMBL1131287, “Design, synthesis, and biological activities of potent and selective somatostatin analogues incorporating novel peptoid residues” (J Med Chem, 1998)
Square brackets hold non-standard residues; d marks the D form. Peptide text beside a SMILES is read from it.

How the values were obtained:
Format in all cases: cell-based
[1] = target: T1, Somatostatin receptor type 4 (Homo sapiens, UniProt P31391); assay: In vitro inhibition of radioligand binding to human somatostatin receptor (hsst4) expressed in CHO-K1 cells.
Method in brief: (§1)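 Membranes from CHO-K1 clones stably expressing the hsst subtype (pCMV, G418-selected), washed in 50 mM Tris-HCl. Stopped by PEI-treated GF/C filtration. Specific binding was defined against 1000 nM SRIF-14.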

[2] = target: T2, Somatostatin receptor type 3 (Homo sapiens, UniProt P32745); assay: In vitro inhibition of radioligand binding to human somatostatin receptor (hsst3) expressed in CHO cells.
Method in brief: (§2)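 Competition binding on cell or membrane homogenates in 10 mM HEPES pH 7.5 with 0.5% BSA, 5 mM MgCl2 and 5 μg/mL bacitracin, 1 h at room temperature. Nonspecific binding with 1 μM SRIF14. Gamma counting, triplicates, nonlinear regression, reported as pKD.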

[3] = target: T3, Somatostatin receptor type 5 (Homo sapiens, UniProt P35346); assay: In vitro inhibition of radioligand binding to human Somatostatin receptor type 5 expressed in CHO-K1 cells.; method in brief: as §1
[4] = target: T4, Somatostatin receptor type 2 (Homo sapiens, UniProt P30874); assay: In vitro inhibition of radioligand binding to human somatostatin receptor (hsst2) expressed in CHO-K1 cells.
Method in brief: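 hsst2 stably expressed in CHO-K1 cells; washed membranes were used. Radioligand was 0.05 nM [125I]MK-678, incubated 90 min at 25 °C in 50 mM HEPES pH 7.4 buffer with BSA, MgCl2 and protease inhibitors. Filtered on PEI-soaked GF/C filters. Specific binding was defined against 1000 nM MK-678.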

[5] = target: T3, Somatostatin receptor type 5; assay: In vitro inhibition of radioligand binding to human Somatostatin receptor type 5 expressed in CCL-39 cells.; method in brief: as §2
[6] = target: T5, Somatostatin receptor type 1 (Homo sapiens, UniProt P30872); assay: In vitro inhibition of radioligand binding to human somatostatin receptor (hsst1) expressed in hSF6 cells.; method in brief: as §2
[7] = target: T5, Somatostatin receptor type 1; assay: In vitro inhibition of radioligand binding to human somatostatin receptor (hsst1) expressed in CHO-K1 cells.; method in brief: as §1
[8] = target: T4, Somatostatin receptor type 2; assay: In vitro inhibition of radioligand binding to human somatostatin receptor (hsst2) expressed in CHO cells.; method in brief: as §2
[9] = target: T1, Somatostatin receptor type 4; assay: In vitro inhibition of radioligand binding to human somatostatin receptor (hsst4) expressed in CHO cells.; method in brief: as §2
[10] = target: T2, Somatostatin receptor type 3; assay: In vitro inhibition of radioligand binding to human somatostatin receptor (hsst3) expressed in CHO-K1 cells.; method in brief: as §1

T2 sequence (P32745 whole entry): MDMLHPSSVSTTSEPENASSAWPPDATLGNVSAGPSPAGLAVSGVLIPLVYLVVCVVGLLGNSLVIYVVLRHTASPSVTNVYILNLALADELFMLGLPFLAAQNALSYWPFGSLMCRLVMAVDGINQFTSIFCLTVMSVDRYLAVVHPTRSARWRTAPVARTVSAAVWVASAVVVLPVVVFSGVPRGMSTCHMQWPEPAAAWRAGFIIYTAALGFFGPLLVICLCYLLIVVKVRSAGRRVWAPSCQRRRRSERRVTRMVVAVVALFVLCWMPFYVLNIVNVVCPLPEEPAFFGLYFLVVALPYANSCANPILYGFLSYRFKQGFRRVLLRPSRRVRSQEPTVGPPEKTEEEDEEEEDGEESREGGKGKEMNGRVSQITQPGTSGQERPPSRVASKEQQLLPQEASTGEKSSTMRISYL
T3 sequence (P35346 whole entry): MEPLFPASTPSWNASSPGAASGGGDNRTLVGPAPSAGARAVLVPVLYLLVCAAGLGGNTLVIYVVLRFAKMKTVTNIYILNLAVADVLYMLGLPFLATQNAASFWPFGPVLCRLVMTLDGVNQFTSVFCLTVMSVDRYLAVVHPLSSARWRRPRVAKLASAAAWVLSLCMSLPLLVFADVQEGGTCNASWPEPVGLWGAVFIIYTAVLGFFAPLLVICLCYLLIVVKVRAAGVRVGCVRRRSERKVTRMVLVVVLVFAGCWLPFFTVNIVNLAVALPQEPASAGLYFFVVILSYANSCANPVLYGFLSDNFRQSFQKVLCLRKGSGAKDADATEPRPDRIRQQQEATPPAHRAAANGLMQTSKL
T1 sequence (P31391 whole entry): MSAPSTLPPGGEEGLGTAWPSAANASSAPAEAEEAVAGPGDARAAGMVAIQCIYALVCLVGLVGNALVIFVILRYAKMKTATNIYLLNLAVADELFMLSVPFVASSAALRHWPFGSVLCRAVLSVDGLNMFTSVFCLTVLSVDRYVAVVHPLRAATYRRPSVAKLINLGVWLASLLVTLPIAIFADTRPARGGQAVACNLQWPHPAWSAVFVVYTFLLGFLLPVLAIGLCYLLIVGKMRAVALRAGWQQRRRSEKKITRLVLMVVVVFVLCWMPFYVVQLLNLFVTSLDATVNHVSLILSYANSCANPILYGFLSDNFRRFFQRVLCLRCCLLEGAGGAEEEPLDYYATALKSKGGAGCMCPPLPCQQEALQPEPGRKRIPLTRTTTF
T4 sequence (P30874 whole entry): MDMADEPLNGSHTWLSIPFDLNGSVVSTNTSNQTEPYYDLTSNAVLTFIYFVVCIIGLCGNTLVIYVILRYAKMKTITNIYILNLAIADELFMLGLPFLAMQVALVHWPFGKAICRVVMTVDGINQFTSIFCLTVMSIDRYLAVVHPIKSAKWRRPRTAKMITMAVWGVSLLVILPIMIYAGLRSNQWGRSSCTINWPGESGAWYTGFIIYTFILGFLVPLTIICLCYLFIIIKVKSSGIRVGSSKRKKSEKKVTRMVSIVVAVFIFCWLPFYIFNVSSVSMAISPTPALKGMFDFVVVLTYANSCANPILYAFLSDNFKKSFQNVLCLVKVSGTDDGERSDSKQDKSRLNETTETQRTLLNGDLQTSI
T5 sequence (P30872 whole entry): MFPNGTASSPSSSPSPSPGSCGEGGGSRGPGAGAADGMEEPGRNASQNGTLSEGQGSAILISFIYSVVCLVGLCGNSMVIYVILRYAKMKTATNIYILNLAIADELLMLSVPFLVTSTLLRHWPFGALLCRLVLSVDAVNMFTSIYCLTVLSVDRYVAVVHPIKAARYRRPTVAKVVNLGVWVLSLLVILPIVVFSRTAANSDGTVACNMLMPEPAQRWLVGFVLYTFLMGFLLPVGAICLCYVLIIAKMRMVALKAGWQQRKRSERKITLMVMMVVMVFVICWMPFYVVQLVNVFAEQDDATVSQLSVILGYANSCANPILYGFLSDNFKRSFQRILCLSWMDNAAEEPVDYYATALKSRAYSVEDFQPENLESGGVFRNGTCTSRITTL

SMILES | Ki ([1]; cho-k1) | Kd ([2]; cho) | Ki ([3]; cho-k1) | Ki ([4]; cho-k1) | Kd ([5]; ccl-39) | Kd [6] | Ki ([7]; cho-k1) | Kd ([8]; cho) | Kd ([9]; cho) | Ki ([10]; cho-k1) | Ki [1] | Kd [2] | Ki [3] | Ki [4] | Kd [5] | Ki [7] | Kd [8] | Kd [9] | Ki [10]
C[C@@H](O)[C@@H]1NC(=O)[C@H](CCCCN)NC(=O)[C@@H](Cc2c[nH]c3ccccc23)NC(=O)[C@H](Cc2ccccc2)NC(=O)CN([C@@H](C)c2ccccc2)C(=O)[C@H](Cc2ccccc2)NC1=O | 987 nM | 339 nM | 87 nM | 29.5 nM | 115 nM | 13200 nM | > 1000 nM | 6.17 nM | 2630 nM | 797 nM | – | – | – | – | – | – | – | – | –
C[C@H](c1ccccc1)N1CC(=O)N[C@@H](Cc2ccccc2)C(=O)N[C@H](Cc2c[nH]c3ccccc23)C(=O)N[C@@H](CCCCN)C(=O)N[C@@H]([C@@H](C)O)C(=O)N[C@@H](Cc2ccccc2)C1=O | > 1000 nM | 407 nM | 33.5 nM | 2.33 nM | 288 nM | 3550 nM | > 1000 nM | 2.04 nM | 4170 nM | 425 nM | – | – | – | – | – | – | – | – | –
C[C@@H](O)[C@@H]1NC(=O)[C@H](CCCCN)NC(=O)[C@@H](Cc2c[nH]c3ccccc23)NC(=O)[C@H](Cc2ccccc2)NC(=O)CN(Cc2ccccc2)C(=O)[C@H](Cc2ccccc2)NC1=O | > 1000 nM | 282 nM | 101 nM | 6.98 nM | 69 nM | 7080 nM | > 1000 nM | 2.95 nM | 4680 nM | 253 nM | – | – | – | – | – | – | – | – | –
C[C@@H](O)[C@@H]1NC(=O)[C@H](CCCCN)NC(=O)[C@@H](Cc2c[nH]c3ccccc23)NC(=O)[C@H](Cc2ccccc2)NC(=O)[C@@H]2CCCN2C(=O)[C@H](Cc2ccccc2)NC1=O (cyclo(PF[dW]KTF)) | – | – | – | – | – | 4570 nM | – | – | – | – | > 1000 nM | 525 nM | 25 nM | 5.1 nM | 7.6 nM | > 1000 nM | 0.76 nM | 8910 nM | 129 nM
